Data as given in paper PMC6045484 (ACS Omega, 2018).
Converted amounts (≈) assume the structure as drawn.

Columns and labels:
P. falciparum (D6) = assay: in vitro antimalarial activity, plasmodial LDH; format: cell-based, Plasmodium falciparum; settings: Plasmodium falciparum, D6, 72 h, read-out: P. falciparum (D6) IC50
[1] = system: L. donovani promastigotes; assay: in vitro antileishmanial activity, alamarBlue assay; format: cell-based, Leishmania donovani; settings: Leishmania donovani, 48 h; for IC50: read-out: L. donovani IC50, promastigotes, 48 h; for IC90: read-out: L. donovani IC90, promastigotes, 48 h
C. neoformans ATCC90113 = assay: in vitro antifungal activity; format: cell-based, Cryptococcus neoformans; settings: Cryptococcus neoformans; for IC50: ATCC90113, read-out: C. neoformans IC50; for MFC: ATCC90113, read-out: C. neoformans MFC; for MIC: ATCC90113, read-out: C. neoformans MIC
Method in brief: (§1)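 Modified NCCLS broth method in Sabouraud dextrose. Inoculum set by OD630 to 1.5 × 10^3 CFU/mL. Test compound serially diluted in 20% DMSO/saline, duplicate wells, up to 20 μg/mL. Incubated 70–74 h at 35 °C; 530 nm read before and after. IC50 is 50% growth inhibition; MIC is no detectable growth. MFC from clear wells subcultured on agar. Amphotericin B control.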

[2] = system: M. intracellulare (ATCC23068); assay: in vitro antibacterial activity, modified alamarBlue procedure; format: cell-based, Mycobacterium intracellulare; settings: Mycobacterium intracellulare; for IC50: ATCC23068, read-out: IC50 (concentration that affords 50% growth inhibition), M. intracellulare; for MBC: ATCC23068, read-out: MBC (minimum bactericidal concentration), M. intracellulare; for MIC: ATCC23068, read-out: MIC, M. intracellulare
Method in brief: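 Modified alamarBlue microplate method. Test compound serially diluted in 20% DMSO/saline, duplicate wells, up to 20 μg/mL. Inoculum 2.0 × 10^6 CFU/mL in Middlebrook 7H9 with OADC, pH 7.3, containing 5% alamarBlue. Incubated 70–74 h at 37 °C, 10% CO2; fluorescence 544ex/590em read before and after. MIC: no blue-to-pink change. MBC by subculturing blue wells on agar. Ciprofloxacin control.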

C. albicans ATCC90028 = assay: in vitro antifungal activity; format: cell-based, Candida albicans; settings: Candida albicans; for IC50: ATCC90028, read-out: C. albicans IC50; for MFC: ATCC90028, read-out: C. albicans MFC; for MIC: ATCC90028, read-out: C. albicans MIC
Method in brief: as §1

SA (ATCC29213) = assay: in vitro antibacterial activity; format: cell-based; settings: Staphylococcus aureus; for IC50: ATCC29213, read-out: IC50 (concentration that affords 50% growth inhibition), SA; for MBC: ATCC29213, read-out: MBC (minimum bactericidal concentration), SA; for MIC: ATCC29213, read-out: MIC, SA
Method in brief: (§2)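 Test compound serially diluted in 20% DMSO/saline and plated in duplicate, up to 20 μg/mL. Inoculum in cation-adjusted Mueller–Hinton broth, pH 7.3, set by OD630 to 5 × 10^5 CFU/mL. Incubated 16–20 h at 35 °C; 530 nm read before and after. IC50 is 50% growth inhibition; MIC is no detectable growth. MBC from clear wells subcultured on agar. Ciprofloxacin control.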

P. falciparum (W2) = assay: in vitro antimalarial activity, plasmodial LDH; format: cell-based, Plasmodium falciparum; settings: Plasmodium falciparum, W2, 72 h, read-out: P. falciparum (W2) IC50, CQ-resistant W2 strain, 72 h
Method in brief: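 P. falciparum-infected erythrocytes (2% parasitemia, 2% hematocrit) in RPMI 1640 with 10% human serum and 60 μg/mL amikacin. Exposed to test compound dilutions for 72 h at 37 °C under 90% N2/5% O2/5% CO2. LDH measured with Malstat reagent (30 min, room temperature), then NBT/PES for 1 h in the dark, stopped with 5% acetic acid, read at 650 nm. IC50 from dose-response curves.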

A. fumigatus ATCC 90906 = assay: in vitro antifungal activity; format: cell-based, Aspergillus fumigatus; settings: Aspergillus fumigatus; for IC50: ATCC90906, read-out: A. fumigatus IC50; for MFC: ATCC90906, read-out: A. fumigatus MFC; for MIC: ATCC90906, read-out: A. fumigatus MIC
Method in brief: as §1

[3] = system: SK-MEL, KB, BT-549, SK-OV-3, VERO and LLC-PK1 cells; assay: cytotoxicity, neutral red uptake assay; format: cell-based, mammalian; settings: highest test concentration 4760 ng/mL
Method in brief: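 Cells seeded at 25 000/well and allowed 24 h to reach confluence. Test compound was then added and incubated 48 h. Viable cells were counted by a modified neutral red uptake method. The panel was four human cancer lines and two noncancerous mammalian kidney lines. Doxorubicin served as positive control and DMSO as negative control.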

MRSA (ATCC33591) = assay: in vitro antibacterial activity; format: cell-based, methicillin-resistant Staphylococcus aureus; settings: Staphylococcus aureus, ATCC33591|MRSA, read-out: MIC, MRSA
Method in brief: as §2

## CCCCCOc1c(OC)cc(NC(C)CCCNC(=O)C(N)Cc2ccccc2)c2nc(C(C)(C)C)ccc12 (stereo not drawn) [compound 97, 2-Amino-N-(4-(2-tert-butyl-6-methoxy-5-(pentyloxy)quinolin-8-ylamino)pentyl)-3-phenylpropanamide]
P. falciparum (D6)
  IC50: 2.5 µg/mL (≈ 4.56 µM)
[1]
  IC50: 4 µg/mL (≈ 7.29 µM)
  IC90: 6.5 µg/mL (≈ 11.8 µM)
C. neoformans ATCC90113
  IC50: 2.29 µg/mL (≈ 4.17 µM)
  MFC: 2.5 µg/mL (≈ 4.56 µM)
  MIC: 2.5 µg/mL (≈ 4.56 µM)
[2]
  IC50: 14.9 µg/mL (≈ 27.2 µM)
  MBC: > 20 µg/mL
  MIC: > 20 µg/mL
C. albicans ATCC90028
  IC50: > 20 µg/mL
  MFC: > 20 µg/mL
  MIC: > 20 µg/mL
SA (ATCC29213)
  IC50: 5.81 µg/mL (≈ 10.6 µM)
  MBC: > 20 µg/mL
  MIC: 10 µg/mL (≈ 18.2 µM)
P. falciparum (W2)
  IC50: 1.3 µg/mL (≈ 2.37 µM)
A. fumigatus ATCC 90906
  IC50: > 20 µg/mL
  MFC: > 20 µg/mL
  MIC: > 20 µg/mL
[3]
  cytotoxicity CTX: NC (NC, not cytotoxic up to 4760 ng/mL (4.76 μg/mL))
MRSA (ATCC33591)
  MIC: 20 µg/mL (≈ 36.4 µM)

## CCCCCOc1c(OC)cc(NC(C)CCCNC(=O)C(N)Cc2cc3ccccc3[nH]2)c2nc(C(C)(C)C)ccc12 (stereo not drawn) [compound 98, 2-Amino-N-(4-(2-tert-butyl-6-methoxy-5-(pentyloxy)quinolin-8-ylamino)pentyl)-3-(1H-indol-2-yl)propanamide]
P. falciparum (D6)
  IC50: > 4.76 µg/mL
[1]
  IC50: 1.81 µg/mL (≈ 3.08 µM)
  IC90: 2.93 µg/mL (≈ 4.98 µM)
C. neoformans ATCC90113
  IC50: 1.21 µg/mL (≈ 2.06 µM)
  MFC: 2.5 µg/mL (≈ 4.25 µM)
  MIC: 2.5 µg/mL (≈ 4.25 µM)
[2]
  IC50: 8.47 µg/mL (≈ 14.4 µM)
  MBC: 20 µg/mL (≈ 34 µM)
  MIC: 10 µg/mL (≈ 17 µM)
C. albicans ATCC90028
  IC50: 18.8 µg/mL (≈ 31.9 µM)
  MFC: > 20 µg/mL
  MIC: > 20 µg/mL
SA (ATCC29213)
  IC50: 1.95 µg/mL (≈ 3.32 µM)
  MBC: 10 µg/mL (≈ 17 µM)
  MIC: 5 µg/mL (≈ 8.51 µM)
P. falciparum (W2)
  IC50: > 4.76 µg/mL
A. fumigatus ATCC 90906
  IC50: > 20 µg/mL
  MFC: > 20 µg/mL
  MIC: > 20 µg/mL
[3]
  cytotoxicity CTX: NC (NC, not cytotoxic up to 4760 ng/mL (4.76 μg/mL))
MRSA (ATCC33591)
  MIC: 5 µg/mL (≈ 8.51 µM)

## CCCCCCOc1c(OC)cc(NC(C)CCCNC(=O)C(N)CCSC)c2nc(C(C)(C)C)ccc12 (stereo not drawn) [compound 102, 2-Amino-N-(4-(2-tert-butyl-5-(hexyloxy)-6-methoxyquinolin-8-ylamino)pentyl)-4-(methylthio)butanamide]
P. falciparum (D6)
  IC50: 2.8 µg/mL (≈ 5.12 µM)
[1]
  IC50: 5.9 µg/mL (≈ 10.8 µM)
  IC90: 22 µg/mL (≈ 40.2 µM)
C. neoformans ATCC90113
  IC50: > 20 µg/mL
  MFC: > 20 µg/mL
  MIC: > 20 µg/mL
[2]
  IC50: 11.2 µg/mL (≈ 20.4 µM)
  MBC: 20 µg/mL (≈ 36.6 µM)
  MIC: 20 µg/mL (≈ 36.6 µM)
C. albicans ATCC90028
  IC50: > 20 µg/mL
  MFC: > 20 µg/mL
  MIC: > 20 µg/mL
SA (ATCC29213)
  IC50: 5.03 µg/mL (≈ 9.2 µM)
  MBC: 20 µg/mL (≈ 36.6 µM)
  MIC: 10 µg/mL (≈ 18.3 µM)
P. falciparum (W2)
  IC50: 2.8 µg/mL (≈ 5.12 µM)
A. fumigatus ATCC 90906
  IC50: > 20 µg/mL
  MFC: > 20 µg/mL
  MIC: > 20 µg/mL
[3]
  cytotoxicity CTX: NC (NC, not cytotoxic up to 4760 ng/mL (4.76 μg/mL))
MRSA (ATCC33591)
  MIC: 20 µg/mL (≈ 36.6 µM)

## CCCCCCOc1c(OC)cc(NC(C)CCCNC(=O)C(N)C(C)CC)c2nc(C(C)(C)C)ccc12 (stereo not drawn) [compound 104, 2-Amino-N-(4-(2-tert-butyl-5-(hexyloxy)-6-methoxyquinolin-8-ylamino)pentyl)-3-methylpentanamide]
P. falciparum (D6)
  IC50: 4.76 µg/mL (≈ 9 µM)
[1]
  IC50: 16 µg/mL (≈ 30.3 µM)
  IC90: 30 µg/mL (≈ 56.7 µM)
C. neoformans ATCC90113
  IC50: > 20 µg/mL
  MFC: > 20 µg/mL
  MIC: > 20 µg/mL
[2]
  IC50: > 20 µg/mL
  MBC: > 20 µg/mL
  MIC: > 20 µg/mL
C. albicans ATCC90028
  IC50: > 20 µg/mL
  MFC: > 20 µg/mL
  MIC: > 20 µg/mL
SA (ATCC29213)
  IC50: 13.2 µg/mL (≈ 24.9 µM)
  MBC: > 20 µg/mL
  MIC: > 20 µg/mL
P. falciparum (W2)
  IC50: 4 µg/mL (≈ 7.56 µM)
A. fumigatus ATCC 90906
  IC50: > 20 µg/mL
  MFC: > 20 µg/mL
  MIC: > 20 µg/mL
[3]
  cytotoxicity CTX: NC (NC, not cytotoxic up to 4760 ng/mL (4.76 μg/mL))
MRSA (ATCC33591)
  MIC: > 20 µg/mL
